The values that follow come from ChEMBL document CHEMBL1144181, “Achiral oligoamines as versatile tool for the development of aspartic protease inhibitors” (Bioorg Med Chem, 2008).

pIC50, pKi: −log10 of the molar value. Bounds are passed on as bounds.

The target in one assay is Protease (Human immunodeficiency virus 1, UniProt Q9YQ12). Kind of assay: Inhibition of recombinant HIV1 protease expressed in Escherichia coli by fluorescence technique.
Assay [1] is described as follows: Inhibition of Plasmodium recombinant plasmepsin-2 expressed in Escherichia coli by fluorescence technique. The method in brief: (§1)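 The recombinant enzyme was expressed in E. coli and purified. It was assayed at room temperature in 100 mM NaAc, pH 4.5, with 1 mg/mL BSA and 4% final DMSO. The substrate was Abz-Thr-Ile-Nle-(p-NO2-Phe)-Gln-Arg-NH2, read by fluorescence increase (ex 337, em 410 nm). IC50 came from nonlinear regression of vi/v0 versus inhibitor concentration, and Ki = IC50/[1+(S/Km)].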

Assay [2] can be described thus: Inhibition of Plasmodium recombinant plasmepsin-4 expressed in Escherichia coli by fluorescence technique. The method in brief: as §1
In another assay the target is T1, Renin (Homo sapiens, UniProt P00797).
T1 sequence (P00797 whole entry): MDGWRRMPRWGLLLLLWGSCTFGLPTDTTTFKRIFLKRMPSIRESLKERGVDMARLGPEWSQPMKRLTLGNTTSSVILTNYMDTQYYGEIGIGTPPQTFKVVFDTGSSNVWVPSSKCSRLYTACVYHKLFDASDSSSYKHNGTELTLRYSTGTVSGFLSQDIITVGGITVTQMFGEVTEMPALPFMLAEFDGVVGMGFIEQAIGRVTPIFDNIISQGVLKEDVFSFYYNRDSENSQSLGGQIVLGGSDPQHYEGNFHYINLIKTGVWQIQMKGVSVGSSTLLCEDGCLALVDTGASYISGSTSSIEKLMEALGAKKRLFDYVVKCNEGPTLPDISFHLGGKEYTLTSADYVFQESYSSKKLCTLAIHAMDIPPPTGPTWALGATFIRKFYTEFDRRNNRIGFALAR
Description: Inhibition of recombinant renin by fluorescence technique.

In the next assay the target is Beta-secretase 1 (Homo sapiens, UniProt P56817). Description: Inhibition of recombinant beta secretase 1 by fluorescence technique.
Chain of Beta-secretase 1 (P56817 whole entry): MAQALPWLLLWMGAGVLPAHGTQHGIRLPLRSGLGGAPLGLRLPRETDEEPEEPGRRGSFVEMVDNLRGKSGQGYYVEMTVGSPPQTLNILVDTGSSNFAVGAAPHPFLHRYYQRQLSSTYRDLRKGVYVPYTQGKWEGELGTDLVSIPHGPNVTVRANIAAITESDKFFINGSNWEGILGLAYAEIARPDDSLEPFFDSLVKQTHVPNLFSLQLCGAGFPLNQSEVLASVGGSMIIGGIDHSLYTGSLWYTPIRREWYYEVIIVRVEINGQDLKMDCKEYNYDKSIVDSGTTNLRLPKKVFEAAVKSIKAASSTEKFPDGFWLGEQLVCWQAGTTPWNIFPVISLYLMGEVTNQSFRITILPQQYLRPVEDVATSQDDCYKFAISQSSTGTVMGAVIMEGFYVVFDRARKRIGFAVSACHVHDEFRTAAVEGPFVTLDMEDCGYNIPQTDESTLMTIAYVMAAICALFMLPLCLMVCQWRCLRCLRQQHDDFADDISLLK
Assay [3] is described as follows: Inhibition of pig pepsin by fluorescence technique. On the set-up: species or system Sus scrofa.

Chain of Protease (Q9YQ12 whole entry): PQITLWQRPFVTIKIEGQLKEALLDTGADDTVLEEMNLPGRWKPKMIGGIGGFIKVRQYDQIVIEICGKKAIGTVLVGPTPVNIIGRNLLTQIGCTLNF

On to `CC(C)CN(CCNCCN(CC(C)C)S(=O)(=O)c1ccccc1)S(=O)(=O)c1ccccc1`, for which the negative-log Ki (pKi) is 5.00 on Protease, 4.64 in assay [1], 4.06 in assay [2] and 5.35 in assay [3]. The negative-log IC50 (pIC50) on Renin and on Beta-secretase 1 was under 3.60 in each case.
With `O=S(=O)(c1ccccc1)N(CCCNCCN(Cc1ccccc1)S(=O)(=O)c1ccccc1)Cc1ccccc1`, the negative logarithm of the Ki (pKi) is 4.85 at Protease, 4.74 in assay [1], 4.77 in assay [2] and 4.82 in assay [3]. Further, the pIC50 on Renin and at Beta-secretase 1 was under 3.60 in each case.
Take `O=S(=O)(c1ccccc1)N(CCCNCCCN(Cc1ccccc1)S(=O)(=O)c1ccccc1)Cc1ccccc1`: the pIC50 (on Protease; at Renin; in assay [3]) was under 3.60 in each case. In addition, the pKi in assay [1] was 4.68; in assay [2], 4.38; on Beta-secretase 1, 3.82.
With `O=C(Cc1ccccc1)N(CCCNCCCN(Cc1ccccc1)C(=O)Cc1ccccc1)Cc1ccccc1`, the pIC50 (at Protease; on Beta-secretase 1; in assay [3]) was under 3.60 in each case. The results for the pKi (in assay [1]; in assay [2]; at Renin) were 3.92, 3.77 and 4.80, respectively.
As for `Nc1ccc(S(=O)(=O)N(CCCNCCCN(Cc2ccccc2)S(=O)(=O)c2ccc(N)cc2)Cc2ccccc2)cc1`, the pIC50 on Protease and at Renin was under 3.60 throughout. For the same compound, the negative logarithm of the Ki (pKi) in assay [1] is 5.55; in assay [2], 4.70; on Beta-secretase 1, 4.19; in assay [3] it was 5.40.
Regarding `CC(C)CN(C[C@@H](O)[C@H](Cc1ccccc1)NC(=O)O[C@H]1CCOC1)S(=O)(=O)c1ccc(N)cc1`, the pKi on Protease is 6.05.
Turning to `Nc1ccc(S(=O)(=O)N(CCNCCN(Cc2ccccc2)S(=O)(=O)c2ccc(N)cc2)Cc2ccccc2)cc1`, the pKi in assay [1] is 5.38; in assay [2], 5.12; in assay [3], 5.41. The negative-log IC50 (pIC50) on Renin and on Beta-secretase 1 was under 3.60 throughout.
Take `O=C(Cc1ccccc1)N(CCCNCCN(Cc1ccccc1)C(=O)Cc1ccccc1)Cc1ccccc1`: the negative logarithm of the IC50 (pIC50) (on Protease; at Renin; on Beta-secretase 1; in assay [3]) was under 3.60 in each case. Also, the pKi is 4.20 in assay [1] and 4.25 in assay [2].
As to `O=S(=O)(c1ccccc1)N(CCNCCN(Cc1ccccc1)S(=O)(=O)c1ccccc1)Cc1ccccc1`, the pKi at Protease was 5.42; in assay [1], 5.15; in assay [2], 4.44; in assay [3], 5.24. For the same compound, the pIC50 at Renin and at Beta-secretase 1 was under 3.60 each time.
On to `Nc1ccc(S(=O)(=O)N(CCCNCCN(Cc2ccccc2)S(=O)(=O)c2ccc(N)cc2)Cc2ccccc2)cc1`, for which the negative logarithm of the IC50 (pIC50) (on Protease; at Renin; at Beta-secretase 1; in assay [3]) was under 3.60 each time. The negative-log Ki (pKi) in assay [1] was 4.66; in assay [2], 5.12.
Take `O=C(Cc1ccccc1)N(CCNCCN(Cc1ccccc1)C(=O)Cc1ccccc1)Cc1ccccc1`: the pIC50 (at Protease; on Beta-secretase 1; in assay [3]) was under 3.60 in each case. The pKi in assay [1] was 4.04; in assay [2], 4.01; on Renin it was 5.24.
Turning to `CC(C)CN(CCNCCN(CC(C)C)S(=O)(=O)c1ccc(N)cc1)S(=O)(=O)c1ccc(N)cc1`, the pKi in assay [1] was 5.17; in assay [2], 4.25; in assay [3], 5.32. Further, the pIC50 on Renin and at Beta-secretase 1 was under 3.60 in each case.

Usually pKi stands for the Ki on a negative log10 scale, so that one unit is a factor of ten. In general, pIC50 refers to the IC50 on a negative log10 scale, so that one unit is a factor of ten.
